Tests used:
[1] = system: Penicillium digitatum; test: Fungicidal activity against TBZ-resistant Penicillium digitatum infected Nova mandarins assessed as postharvest green mold incidence at 600 mg/L treated for 1 min at 20 degC at 20 hr after fungal conidial inoculation measured after 5 days of storage at 20 degC (water Rvb = 100%); assay type: functional
[2] = system: Penicillium digitatum; test: Fungicidal activity against TBZ-sensitive Penicillium digitatum infected Nova mandarins assessed as postharvest green mold incidence at 600 mg/L treated for 1 min at 20 degC at 20 hr after fungal conidial inoculation measured after 5 days of storage at 20 degC in presence of 0.5% SBC (water Rvb = 100%); assay type: functional
How it was run: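 Fruit were surface-disinfected in 1 g/L hypochlorite for 30 s, rinsed, dried, then wounded twice equatorially (2 mm × 2 mm rod). Inoculation was a 1 min dip in P. digitatum conidia, 1 × 10^5 conidia/mL final. Fruit were held 20 h at 20 °C and 90% RH, dipped 1 min (SBC wt/vol), and air-dried. Storage was 20 °C, 90% RH. Decay incidence (% fruit with lesions) was scored at 5 d for mandarins and 7 d for oranges. Three replicates of 40 fruit were used; arcsin-transformed data were compared by LSD, p ≤ 0.05.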

## c1ccc2[nH]c(-c3cscn3)nc2c1 [THIABENDAZOLE]
[1]
  Activity: 98.3%
[2]
  Activity: 0%

— ChEMBL document CHEMBL3045217, “Factors affecting the synergy of thiabendazole, sodium bicarbonate, and heat to control postharvest green mold of citrus fruit” (J Agric Food Chem, 2008)
